ChEMBL document CHEMBL1914386, “Neopetrosiquinones A and B, sesquiterpene benzoquinones isolated from the deep-water sponge Neopetrosia cf. proxima” (Bioorg Med Chem, 2011)
Active and inactive are the calls of the source. The calls are words filed in the database; no cut-off is given here.

How the values were obtained:
Trypanosoma cruzi = assay: Antitrypanosomal activity against Trypanosoma cruzi Tulahuen assessed as parasite growth after 10 days by nephelometry; assay type: functional; conditions: 240 h
PANC-1 = assay: Cytotoxicity against human PANC1 cells after 48 hrs by MTT assay; assay type: functional, cell-based; conditions: PANC-1, 48 h
Procedure, shortened: (§1)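 Proliferation of human tumour lines obtained from ATCC: A549 lung adenocarcinoma (CCL-185), PANC-1 pancreatic (CRL-1469), AsPC-1 pancreatic (CRL-1682) and DLD-1 colorectal adenocarcinoma. The assay was run by a protocol described earlier.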

[1] = Cytotoxicity against human NCI-ADR-RES cells after 48 hrs by MTT assay; assay type: functional, cell-based
DLD-1 = assay: Cytotoxicity against human DLD1 cells after 48 hrs by MTT assay; assay type: functional, cell-based; conditions: DLD-1, 48 h; procedure, shortened: as §1
ASPC1 = assay: Cytotoxicity against human AsPC1 cells after 48 hrs by MTT assay; assay type: functional, cell-based; conditions: ASPC1, 48 h; procedure, shortened: as §1
A549 = assay: Cytotoxicity against human A549 cells after 48 hrs by MTT assay; assay type: functional, cell-based; conditions: A549, 48 h; procedure, shortened: as §1
[2] = target: TCF4/beta-catenin (Homo sapiens) (UniProt P35222+Q9NQB0); assay: Inhibition of GST-tagged T cell factor4/[…] interaction assessed as reduction in alkaline phosphatase level; assay type: cell-based

Row | SMILES | GI50 (Trypanosoma cruzi) [µM] | IC50 (PANC-1) [µM] | IC50 [1] [µM] | IC50 (DLD-1) [µM] | IC50 (ASPC1) [µM] | IC50 (A549) [µM] | inhibition [2]
1 | CC1(C)CCC[C@@]2(C)c3cc4c(cc3CC[C@H]12)C(=O)C=CC4=O [CYCLOZONARONE] | 0.7 |  |  |  |  |  | 
2 | C[C@]1(C=O)CCC[C@]2(C)c3cc4c(cc3C(=O)C[C@@H]12)C(=O)C=CC4=O |  | 6.1 | > 14.8 | 3.7 | 6.1 | > 14.8 | 
3 | C[C@]1(CO)CCC[C@]2(C)c3cc4c(cc3C=C[C@@H]12)C(=O)C=CC4=O |  | 13.8 | > 15.5 | 9.8 | > 15.5 | > 15.5 | 
4 | C[C@@]12CCC(=O)c3coc(c31)C(=O)c1cc3c(cc12)C(=O)C=CC3=O |  |  |  |  |  |  | inactive
